Test results reported in ChEMBL document CHEMBL1926569, “Novel (E)-1-(4-methyl-2-(alkylamino)thiazol-5-yl)-3-arylprop-2-en-1-ones as potent antimicrobial agents” (2011).
≈ marks a conversion by molar mass, not a printed value.

What was measured:
[1] = tested on: Staphylococcus aureus; assay: Antibacterial activity against Staphylococcus aureus ATCC 6538 after 24 hrs by microdilution method; assay type: functional; conditions: ATCC 6538, 24 h
In short: (§1)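 Broth microdilution in 96-well plates. Bacterial suspensions were adjusted in sterile saline to 1.0 × 10⁵ CFU/ml, prepared daily and kept at 4 °C. Compound was added to LB broth with 1.0 × 10⁴ CFU per well and shaken at 160 rpm for 24 h at […] (so in the source). MIC is the lowest concentration with no visible growth under a binocular microscope. OD655 was also read. Duplicate, repeated three times.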

[2] = tested on: Bacillus cereus; assay: Antibacterial activity against clinical isolate of Bacillus cereus after 24 hrs by microdilution method; assay type: functional; in short: as §1
[3] = tested on: Micrococcus flavus; assay: Antibacterial activity against Micrococcus flavus ATCC 10240 after 24 hrs by microdilution method; assay type: functional; conditions: ATCC 10240, 24 h; in short: as §1
[4] = tested on: Listeria monocytogenes; assay: Antibacterial activity against Listeria monocytogenes NCTC 7973 after 24 hrs by microdilution method; assay type: functional; conditions: NCTC 7973, 24 h; in short: as §1
[5] = tested on: Pseudomonas aeruginosa; assay: Antibacterial activity against Pseudomonas aeruginosa ATCC 27853 after 24 hrs by microdilution method; assay type: functional; conditions: ATCC 27853, 24 h; in short: as §1
[6] = tested on: Salmonella typhimurium; assay: Antibacterial activity against Salmonella Typhimurium ATCC 13311 after 24 hrs by microdilution method; assay type: functional, Salmonella enterica subsp. enterica serovar Typhimurium; conditions: Salmonella enterica, ATCC 13311, 24 h; in short: as §1
[7] = tested on: Escherichia coli; assay: Antibacterial activity against Escherichia coli ATCC 35210 after 24 hrs by microdilution method; assay type: functional; conditions: ATCC 35210, 24 h; in short: as §1
[8] = tested on: Enterococcus faecalis; assay: Antibacterial activity against Enterococcus faecalis isolated from human after 24 hrs by microdilution method; assay type: functional; in short: as §1
[9] = tested on: Staphylococcus aureus; assay: Antibacterial activity against Staphylococcus aureus ATCC 6538 incubated for 24 hrs followed by serial sub-cultivation for 24 hrs by microdilution method; assay type: functional; conditions: ATCC 6538, 24 h
In short: (§2)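 MBC: after the 24 h LB broth microdilution (1.0 × 10⁴ CFU per well, 160 rpm), wells were serially sub-cultured into fresh broth plates and incubated a further 24 h. MBC is the lowest concentration with no visible growth, taken as 99.5% killing of the original inoculum. Duplicate, repeated three times.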

[10] = tested on: Bacillus cereus; assay: Antibacterial activity against clinical isolate of Bacillus cereus incubated for 24 hrs followed by serial sub-cultivation for 24 hrs by microdilution; assay type: functional; in short: as §2
[11] = tested on: Micrococcus flavus; assay: Antibacterial activity against Micrococcus flavus ATCC 10240 incubated for 24 hrs followed by serial sub-cultivation for 24 hrs by microdilution; assay type: functional; conditions: ATCC 10240, 24 h; in short: as §2
[12] = tested on: Listeria monocytogenes; assay: Antibacterial activity against Listeria monocytogenes NCTC 7973 incubated for 24 hrs followed by serial sub-cultivation for 24 hrs by microdilution; assay type: functional; conditions: NCTC 7973, 24 h; in short: as §2
[13] = tested on: Pseudomonas aeruginosa; assay: Antibacterial activity against Pseudomonas aeruginosa ATCC 27853 incubated for 24 hrs followed by serial sub-cultivation for 24 hrs by microdilution; assay type: functional; conditions: ATCC 27853, 24 h; in short: as §2
[14] = tested on: Salmonella typhimurium; assay: Antibacterial activity against Salmonella Typhimurium ATCC 13311 incubated for 24 hrs followed by serial sub-cultivation for 24 hrs by microdilution; assay type: functional, Salmonella enterica subsp. enterica serovar Typhimurium; conditions: Salmonella enterica, ATCC 13311, 24 h; in short: as §2
[15] = tested on: Escherichia coli; assay: Antibacterial activity against Escherichia coli ATCC 35210 incubated for 24 hrs followed by serial sub-cultivation for 24 hrs by microdilution; assay type: functional; conditions: ATCC 35210, 24 h; in short: as §2
[16] = tested on: Enterococcus faecalis; assay: Antibacterial activity against Enterococcus faecalis isolated from human incubated for 24 hrs followed by serial sub-cultivation for 24 hrs by microdilution; assay type: functional; in short: as §2
[17] = tested on: Aspergillus ochraceus; assay: Antifungal activity against Aspergillus ochraceus ATCC 12066 after 72 hrs by serial dilution technique; assay type: functional; conditions: ATCC 12066, 72 h
In short: (§3)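 Modified microdilution in 96-well plates. Fungi were kept on malt agar at 4 °C. Spores were washed off in sterile 0.85% saline with 0.1% Tween 80. Compounds were dissolved at 1 mg/ml in 5% DMSO with 0.1% Tween 80 and added to malt broth with inoculum. Plates were shaken at 160 rpm for 72 h at 28 °C. Duplicate, repeated three times.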

[18] = tested on: Aspergillus niger; assay: Antifungal activity against Aspergillus niger ATCC 6275 after 72 hrs by serial dilution technique; assay type: functional; conditions: ATCC 6275, 72 h; in short: as §3
[19] = tested on: Aspergillus flavus; assay: Antifungal activity against Aspergillus flavus ATCC 9643 after 72 hrs by serial dilution technique; assay type: functional; conditions: ATCC 9643, 72 h; in short: as §3
[20] = tested on: Talaromyces funiculosus; assay: Antifungal activity against Penicillium funiculosum ATCC 36839 after 72 hrs by serial dilution technique; assay type: functional; conditions: ATCC 36839, 72 h; in short: as §3
[21] = tested on: Penicillium ochrochloron; assay: Antifungal activity against Penicillium ochrochloron ATCC 9112 after 72 hrs by serial dilution technique; assay type: functional; conditions: ATCC 9112, 72 h; in short: as §3
[22] = tested on: Trichoderma viride; assay: Antifungal activity against Trichoderma viride IAM 5061 after 72 hrs by serial dilution technique; assay type: functional; conditions: IAM 5061, 72 h; in short: as §3
[23] = tested on: Candida albicans; assay: Antifungal activity against Candida albicans isolated from human after 72 hrs by serial dilution technique; assay type: functional; in short: as §3
[24] = tested on: Aspergillus ochraceus; assay: Antifungal activity against Aspergillus ochraceus ATCC 12066 incubated for 72 hrs followed by serial sub-cultivation for 72 hrs by serial dilution technique; assay type: functional; conditions: ATCC 12066, 72 h
In short: (§4)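 MFC: material from 72 h malt broth microdilution wells was serially sub-cultured into fresh broth plates and incubated a further 72 h at 28 °C. Fungicidal concentration is taken from growth after sub-culture. Duplicate, repeated three times.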

[25] = tested on: Aspergillus fumigatus; assay: Antifungal activity against Aspergillus fumigatus isolated from human incubated for 72 hrs followed by serial sub-cultivation for 72 hrs by serial dilution technique; assay type: functional; in short: as §4
[26] = tested on: Aspergillus niger; assay: Antifungal activity against Aspergillus niger ATCC 6275 incubated for 72 hrs followed by serial sub-cultivation for 72 hrs by serial dilution technique; assay type: functional; conditions: ATCC 6275, 72 h; in short: as §4
[27] = tested on: Aspergillus flavus; assay: Antifungal activity against Aspergillus flavus ATCC 9643 incubated for 72 hrs followed by serial sub-cultivation for 72 hrs by serial dilution technique; assay type: functional; conditions: ATCC 9643, 72 h; in short: as §4
[28] = tested on: Talaromyces funiculosus; assay: Antifungal activity against Penicillium funiculosum ATCC 36839 incubated for 72 hrs followed by serial sub-cultivation for 72 hrs by serial dilution technique; assay type: functional; conditions: ATCC 36839, 72 h; in short: as §4
[29] = tested on: Penicillium ochrochloron; assay: Antifungal activity against Penicillium ochrochloron ATCC 9112 incubated for 72 hrs followed by serial sub-cultivation for 72 hrs by serial dilution technique; assay type: functional; conditions: ATCC 9112, 72 h; in short: as §4
[30] = tested on: Trichoderma viride; assay: Antifungal activity against Trichoderma viride IAM 5061 incubated for 72 hrs followed by serial sub-cultivation for 72 hrs by serial dilution technique; assay type: functional; conditions: IAM 5061, 72 h; in short: as §4
[31] = tested on: Candida albicans; assay: Antifungal activity against Candida albicans isolated from human incubated for 72 hrs followed by serial sub-cultivation for 72 hrs by serial dilution technique; assay type: functional; in short: as §4
[32] = tested on: Pseudomonas aeruginosa; assay: Ratio of ampicillin MIC to compound MIC for Pseudomonas aeruginosa ATCC 27853; assay type: functional
[33] = tested on: Aspergillus ochraceus; assay: Ratio of bifonazole to compound for Aspergillus ochraceus ATCC 12066; assay type: functional
[34] = tested on: Aspergillus niger; assay: Ratio of bifonazole to compound for Aspergillus niger ATCC 6275; assay type: functional
[35] = tested on: Talaromyces funiculosus; assay: Ratio of bifonazole to compound for Penicillium funiculosum ATCC 36839; assay type: functional
[36] = tested on: Penicillium ochrochloron; assay: Ratio of bifonazole to compound for Penicillium ochrochloron ATCC 9112; assay type: functional
[37] = tested on: Trichoderma viride; assay: Ratio of bifonazole to compound for Trichoderma viride IAM 5061; assay type: functional
[38] = tested on: Candida albicans; assay: Ratio of bifonazole to compound for Candida albicans isolated from human; assay type: functional
[39] = tested on: Aspergillus ochraceus; assay: Ratio of ketoconazole to compound for Aspergillus ochraceus ATCC 12066; assay type: functional
[40] = tested on: Aspergillus fumigatus; assay: Ratio of ketoconazole to compound for Aspergillus fumigatus isolated from human; assay type: functional
[41] = tested on: Penicillium ochrochloron; assay: Ratio of ketoconazole to compound for Penicillium ochrochloron ATCC 9112; assay type: functional
[42] = tested on: Candida albicans; assay: Ratio of ketoconazole to compound for Candida albicans isolated from human; assay type: functional
[43] = tested on: Aspergillus ochraceus; assay: Antifungal activity against Aspergillus ochraceus after 72 hrs by serial dilution technique

MIC [1]: 98 µM (≈ 30.1 µg/mL)
MIC [2]: 49.1 µM (≈ 15.1 µg/mL)
MIC [3]: 32.7 µM (≈ 10 µg/mL)
MIC [4]: 98 µM (≈ 30.1 µg/mL)
MIC [5]: 65.3 µM (≈ 20 µg/mL)
MIC [6]: 49.1 µM (≈ 15.1 µg/mL)
MIC [7]: 49.1 µM (≈ 15.1 µg/mL)
MIC [8]: 49.1 µM (≈ 15.1 µg/mL)
MIC [17]: 65.3 µM (≈ 20 µg/mL)
MIC [18]: 65.3 µM (≈ 20 µg/mL)
MIC [19]: 65.3 µM (≈ 20 µg/mL)
MIC [20]: 32.7 µM (≈ 10 µg/mL)
MIC [21]: 65.3 µM (≈ 20 µg/mL)
MIC [22]: 32.7 µM (≈ 10 µg/mL)
MIC [23]: 32.7 µM (≈ 10 µg/mL)
MIC [43]: 32.7 µM (≈ 10 µg/mL)
SMILES: CCNc1nc(C)c(C(=O)/C=C/c2cccc(Cl)c2)s1
MBC [9]: 98 µM (≈ 30.1 µg/mL)
MBC [10]: 65.3 µM (≈ 20 µg/mL)
MBC [11]: 81.7 µM (≈ 25.1 µg/mL)
MBC [12]: 114 µM (≈ 35.1 µg/mL)
MBC [13]: 81.7 µM (≈ 25.1 µg/mL)
MBC [14]: 65.3 µM (≈ 20 µg/mL)
MBC [15]: 65.3 µM (≈ 20 µg/mL)
MBC [16]: 65.3 µM (≈ 20 µg/mL)
MFC [24]: 81.7 µM (≈ 25.1 µg/mL)
MFC [25]: 65.3 µM (≈ 20 µg/mL)
MFC [26]: 81.7 µM (≈ 25.1 µg/mL)
MFC [27]: 81.7 µM (≈ 25.1 µg/mL)
MFC [28]: 65.3 µM (≈ 20 µg/mL)
MFC [29]: 81.7 µM (≈ 25.1 µg/mL)
MFC [30]: 65.3 µM (≈ 20 µg/mL)
MFC [31]: 65.3 µM (≈ 20 µg/mL)
Ratio [32]: 10
Ratio [33]: 10
Ratio [34]: 10
Ratio [35]: 10
Ratio [36]: 10
Ratio [37]: 10
Ratio [38]: 10
Ratio [39]: 10
Ratio [40]: 10
Ratio [41]: 10
Ratio [42]: 10
